# Measurements taken from ChEMBL document CHEMBL1138494, “Human glucagon receptor antagonists with thiazole cores. A novel series with superior pharmacokinetic properties” (J Med Chem, 2009).
# Activity calls are given as the source filed them. No cut-off for these calls is given here.
# How the values were obtained:
# [1] = target: T1, Gastric inhibitory polypeptide receptor (Homo sapiens, UniProt P48546); experiment: Displacement of [125I]porcine GIP from human recombinant GIPR receptor expressed in BHK cells by scintillation proximity assay; type: cell-based
# T1 sequence (P48546 whole entry): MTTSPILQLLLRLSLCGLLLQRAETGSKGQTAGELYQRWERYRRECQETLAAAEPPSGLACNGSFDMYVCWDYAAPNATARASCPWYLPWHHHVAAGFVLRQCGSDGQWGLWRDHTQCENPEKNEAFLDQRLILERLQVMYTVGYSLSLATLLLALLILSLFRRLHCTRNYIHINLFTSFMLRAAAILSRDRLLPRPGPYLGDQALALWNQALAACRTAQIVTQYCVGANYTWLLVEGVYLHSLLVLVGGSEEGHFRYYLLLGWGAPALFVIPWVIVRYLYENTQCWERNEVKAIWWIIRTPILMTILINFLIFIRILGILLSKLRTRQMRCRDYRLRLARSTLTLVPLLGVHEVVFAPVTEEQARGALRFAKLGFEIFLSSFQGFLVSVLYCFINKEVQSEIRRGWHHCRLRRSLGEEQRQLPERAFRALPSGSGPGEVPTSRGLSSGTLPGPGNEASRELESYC
# Glucagon receptor [2] = target: T2, Glucagon receptor (Homo sapiens, UniProt P47871); experiment: Displacement of [125I]porcine glucagon from human recombinant glucagon receptor expressed in BHK cells by scintillation proximity assay; type: cell-based
# T2 sequence (P47871 whole entry): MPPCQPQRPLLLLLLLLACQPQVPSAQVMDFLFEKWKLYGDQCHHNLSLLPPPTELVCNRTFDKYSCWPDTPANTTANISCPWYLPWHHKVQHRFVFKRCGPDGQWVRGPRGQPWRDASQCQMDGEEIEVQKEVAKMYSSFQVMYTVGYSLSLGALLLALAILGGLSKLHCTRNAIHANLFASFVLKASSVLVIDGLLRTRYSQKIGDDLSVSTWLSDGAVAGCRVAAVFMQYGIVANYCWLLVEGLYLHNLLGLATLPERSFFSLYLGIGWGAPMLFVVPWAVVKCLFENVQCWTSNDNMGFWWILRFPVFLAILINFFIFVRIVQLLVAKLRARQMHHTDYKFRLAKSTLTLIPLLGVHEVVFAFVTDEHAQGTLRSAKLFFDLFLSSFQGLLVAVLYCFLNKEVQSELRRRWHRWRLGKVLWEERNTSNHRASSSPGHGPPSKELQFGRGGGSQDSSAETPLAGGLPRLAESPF
# Glucagon receptor [3] = target: T2, Glucagon receptor; experiment: Binding affinity to human recombinant glucagon receptor expressed in BHK cells by membrane filter assay; type: cell-based
# [4] = target: T1, Gastric inhibitory polypeptide receptor; experiment: Binding affinity to human recombinant GIPR expressed in BHK cells by membrane filter assay; type: cell-based
# Glucagon receptor [5] = target: Glucagon receptor (Rattus norvegicus, UniProt P30082); experiment: Binding affinity to glucagon receptor in rat liver membrane by membrane filter assay; type: cell membranes
# Glucagon receptor (Rattus norvegicus, UniProt P30082), sequence (P30082 whole entry): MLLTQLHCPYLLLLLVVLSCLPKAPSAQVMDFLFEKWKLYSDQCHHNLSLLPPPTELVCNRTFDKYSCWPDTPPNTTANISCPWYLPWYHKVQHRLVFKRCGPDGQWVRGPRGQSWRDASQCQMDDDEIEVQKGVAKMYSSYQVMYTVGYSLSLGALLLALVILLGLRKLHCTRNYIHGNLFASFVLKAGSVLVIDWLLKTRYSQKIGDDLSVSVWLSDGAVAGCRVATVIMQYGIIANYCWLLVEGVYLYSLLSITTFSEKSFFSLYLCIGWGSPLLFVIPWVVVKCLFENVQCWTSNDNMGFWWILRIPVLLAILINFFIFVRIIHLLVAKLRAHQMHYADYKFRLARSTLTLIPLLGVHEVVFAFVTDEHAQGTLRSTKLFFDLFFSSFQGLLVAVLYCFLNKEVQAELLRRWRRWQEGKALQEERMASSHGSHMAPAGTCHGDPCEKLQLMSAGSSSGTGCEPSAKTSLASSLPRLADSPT
# Glucagon receptor [6] = target: Glucagon receptor (Mus musculus, UniProt Q61606); experiment: Binding affinity to glucagon receptor in mouse liver membrane by membrane filter assay; type: cell membranes
# Glucagon receptor (Mus musculus, UniProt Q61606), sequence (Q61606 whole entry): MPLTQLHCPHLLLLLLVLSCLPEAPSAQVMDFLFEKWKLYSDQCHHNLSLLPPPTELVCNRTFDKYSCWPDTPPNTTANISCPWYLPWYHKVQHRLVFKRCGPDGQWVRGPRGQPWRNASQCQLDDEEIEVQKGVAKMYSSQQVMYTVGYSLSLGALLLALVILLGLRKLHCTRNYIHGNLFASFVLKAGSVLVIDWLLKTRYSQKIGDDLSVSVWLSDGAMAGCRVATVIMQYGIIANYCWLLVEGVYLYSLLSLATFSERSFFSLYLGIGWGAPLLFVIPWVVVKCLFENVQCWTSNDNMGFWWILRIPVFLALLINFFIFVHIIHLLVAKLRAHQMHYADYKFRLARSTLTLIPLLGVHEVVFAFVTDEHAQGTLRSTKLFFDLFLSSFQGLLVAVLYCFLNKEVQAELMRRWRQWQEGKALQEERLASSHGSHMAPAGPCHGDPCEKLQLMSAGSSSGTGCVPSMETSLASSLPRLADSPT
# [7] = Binding affinity to glucagon receptor in monkey liver membrane by membrane filter assay; type: cell membranes, Macaca mulatta
# Hepatocyte [8] = experiment: Inhibition of glucagon-stimulated glucose production in human primary hepatocytes preincubated for 10 mins before glucagon addition by NADH-linked hexokinase assay; type: functional, cell-based
# Summary of the method: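 Cultured primary human hepatocytes were preincubated with compound for 10 min, then glycogenolysis was induced with 5 nM glucagon for 60 min. Glucose in the medium was measured against basal glycogenolysis. Albumin was present in the assay medium. IC50 was calculated from four experiments, mean ± SEM.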
# Hepatocyte [9] = experiment: Inhibition of glucagon-stimulated glucose production in rat primary hepatocytes; type: functional, cell-based
# [10] = Half life in fasted Sprague-Dawley rat plasma at 1.66 mg/kg, iv by HTLC-MS/MS analysis; type: ADME, organism-based; design: dose 1.66 mg/kg, route intravenous
# Summary of the method: (§1)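 Rats were dosed intravenously and perorally in separate arms, and plasma concentration-time profiles were obtained. Half-life was taken from the iv arm. Clearance, oral bioavailability, Cmax and Tmax were derived from the profiles.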
# [11] = Oral bioavailability in fasted Sprague-Dawley rat at 3.34 mg/kg by HTLC-MS/MS analysis; type: ADME, organism-based; settings: in vivo
# Summary of the method: (§2)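 Separate intravenous and peroral dosing arms per compound, with plasma concentration followed against time. Oral bioavailability (F_po) is reported per compound together with the intravenous half-life and clearance. The dose used for each arm is listed per compound.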
# [12] = Clearance in fasted Sprague-Dawley rat at 1.66 mg/kg, iv and 3.34 mg/kg, po by HTLC-MS/MS analysis; type: ADME, organism-based; settings: in vivo; summary of the method: as §1
# [13] = Cmax in fasted Sprague-Dawley rat at 1.66 mg/kg, iv and 3.34 mg/kg, po by HTLC-MS/MS analysis; type: ADME, organism-based; settings: in vivo; summary of the method: as §1
# [14] = Tmax in fasted Sprague-Dawley rat at 1.66 mg/kg, iv and 3.34 mg/kg, po by HTLC-MS/MS analysis; type: ADME, organism-based; settings: in vivo
# Summary of the method: (§3)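 Plasma concentration–time profiles were recorded after separate intravenous and peroral dosing at the per-compound doses listed. T_max is reported in min alongside C_max (ng/mL), intravenous half-life and clearance ((mL/min)/kg).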
# Homo sapiens [15] = species: Homo sapiens; experiment: Selectivity ratio of IC50 for human recombinant glucagon receptor to IC50 for human recombinant GIPR
# Summary of the method: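 Competition binding of compounds to recombinant human glucagon and GIP receptors on BHK cell membranes, run in parallel as a scintillation proximity assay and, for selected compounds, as a membrane filtration assay.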
# Homo sapiens [16] = species: Homo sapiens; experiment: Selectivity for human recombinant glucagon receptor over human GLP1R
# [17] = Half life in fasted Sprague-Dawley rat plasma at 1.62 mg/kg, iv by HTLC-MS/MS analysis; type: ADME, organism-based; design: dose 1.62 mg/kg, route intravenous; summary of the method: as §1
# [18] = Oral bioavailability in fasted Sprague-Dawley rat at 3.25 mg/kg by HTLC-MS/MS analysis; type: ADME, organism-based; settings: in vivo; summary of the method: as §2
# [19] = Clearance in fasted Sprague-Dawley rat at 1.62 mg/kg, iv and 3.25 mg/kg, po by HTLC-MS/MS analysis; type: ADME, organism-based; settings: in vivo; summary of the method: as §1
# [20] = Cmax in fasted Sprague-Dawley rat at 1.62 mg/kg, iv and 3.25 mg/kg, po by HTLC-MS/MS analysis; type: ADME, organism-based; settings: in vivo; summary of the method: as §1
# [21] = Tmax in fasted Sprague-Dawley rat at 1.62 mg/kg, iv and 3.25 mg/kg, po by HTLC-MS/MS analysis; type: ADME, organism-based; settings: in vivo; summary of the method: as §3
# [22] = Binding affinity to glucagon receptor in rabbit liver membrane by membrane filter assay; type: cell membranes, Oryctolagus cuniculus
# [23] = Binding affinity to glucagon receptor in pig liver membrane by membrane filter assay; type: cell membranes, Sus scrofa
# [24] = Binding affinity to glucagon receptor in dog liver membrane by membrane filter assay; type: cell membranes, Canis lupus familiaris
# [25] = Half life in fasted Sprague-Dawley rat plasma at 1.59 mg/kg, iv by HTLC-MS/MS analysis; type: ADME, organism-based; design: dose 1.59 mg/kg, route intravenous; summary of the method: as §1
# [26] = Oral bioavailability in fasted Sprague-Dawley rat at 3.20 mg/kg by HTLC-MS/MS analysis; type: ADME, organism-based; settings: in vivo, 3.2 mg/kg; summary of the method: as §2
# [27] = Clearance in fasted Sprague-Dawley rat at 1.59 mg/kg, iv and 3.20 mg/kg, po by HTLC-MS/MS analysis; type: ADME, organism-based; settings: in vivo; summary of the method: as §1
# [28] = Cmax in fasted Sprague-Dawley rat at 1.59 mg/kg, iv and 3.20 mg/kg, po by HTLC-MS/MS analysis; type: ADME, organism-based; settings: in vivo, 3.2 mg/kg; summary of the method: as §1
# [29] = Tmax in fasted Sprague-Dawley rat at 1.59 mg/kg, iv and 3.20 mg/kg, po by HTLC-MS/MS analysis; type: ADME, organism-based; settings: in vivo, 3.2 mg/kg; summary of the method: as §3
# [30] = Half life in fasted Beagle dog at 0.25 mg/kg, iv; type: ADME, organism-based, Canis lupus familiaris; design: dose 0.25 mg/kg, route intravenous; settings: in vivo
# Summary of the method: (§4)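 Dogs were dosed at 0.25 mg/kg iv and 0.5 mg/kg po, and plasma concentration was followed over time. Half-life came from the iv arm; clearance, Cmax and Tmax were also derived.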
# [31] = Oral bioavailability in fasted Beagle dog at 0.5 mg/kg; type: ADME, organism-based, Canis lupus familiaris; settings: in vivo; summary of the method: as §2
# [32] = Clearance in fasted Beagle dog at 0.25 mg/kg, iv and 0.5 mg/kg, po; type: ADME, organism-based, Canis lupus familiaris; settings: in vivo; summary of the method: as §4
# [33] = Cmax in fasted Beagle dog at 0.25 mg/kg, iv and 0.5 mg/kg, po; type: ADME, organism-based, Canis lupus familiaris; settings: in vivo; summary of the method: as §4
# [34] = Tmax in fasted Beagle dog at 0.25 mg/kg, iv and 0.5 mg/kg, po; type: ADME, organism-based, Canis lupus familiaris; settings: in vivo; summary of the method: as §3
# [35] = Half life in fasted Sprague-Dawley rat plasma at 1.1 mg/kg, iv by HTLC-MS/MS analysis; type: ADME, organism-based; design: dose 1.1 mg/kg, route intravenous; summary of the method: as §1
# [36] = Oral bioavailability in fasted Sprague-Dawley rat at 2.1 mg/kg by HTLC-MS/MS analysis; type: ADME, organism-based; settings: in vivo; summary of the method: as §2
# [37] = Clearance in fasted Sprague-Dawley rat at 1.1 mg/kg, iv and 2.1 mg/kg, po by HTLC-MS/MS analysis; type: ADME, organism-based; settings: in vivo; summary of the method: as §1
# [38] = Cmax in fasted Sprague-Dawley rat at 1.1 mg/kg, iv and 2.1 mg/kg, po by HTLC-MS/MS analysis; type: ADME, organism-based; settings: in vivo; summary of the method: as §1
# [39] = Tmax in fasted Sprague-Dawley rat at 1.1 mg/kg, iv and 2.1 mg/kg, po by HTLC-MS/MS analysis; type: ADME, organism-based; settings: in vivo; summary of the method: as §3
SMILES,IC50 [1],IC50 (Glucagon receptor [2]),IC50 (Glucagon receptor [3]),IC50 [4],IC50 (Glucagon receptor [5]),IC50 (Glucagon receptor [6]),IC50 [7],IC50 (Hepatocyte [8]),inhibition (Hepatocyte [9]),fold change (FC) (Homo sapiens [15]),fold change (FC) (Homo sapiens [16]),other results
O=C(O)CCNC(=O)c1ccc(CN(c2ccc3c(c2)CCC3)c2nc(-c3ccc(C(F)(F)F)cc3)cs2)cc1,1.1 µM,0.086 µM,0.064 µM,0.51 µM,5.4 µM,0.83 µM,0.081 µM,< 20 µM,inactive,5,> 50,half-life [10]: 2.18 h; bioavailability [11]: 89%; clearance [12]: 13 mL/min/kg; Cmax [13]: 920 ng/mL; Tmax [14]: 1 h
O=C(O)CCNC(=O)c1ccc(CN(c2ccc3c(c2)CCCC3)c2nc(-c3ccc(C(F)(F)F)cc3)cs2)cc1,0.564 µM,0.077 µM,0.048 µM,0.39 µM,,,0.003 µM,,,5,> 50,half-life [17]: 1.23 h; bioavailability [18]: 27%; clearance [19]: 7 mL/min/kg; Cmax [20]: 615 ng/mL; Tmax [21]: 1.5 h
O=C(O)CCNC(=O)c1ccc(CN(c2ccc(Cl)cc2)c2nc(-c3ccc(OC(F)(F)F)cc3)cs2)cc1,0.869 µM,0.082 µM,0.053 µM,0.46 µM,1.7 µM,0.418 µM,0.06 µM,2.8 µM,inactive,5,> 50,IC50 [22]: 1.2 µM; IC50 [23]: 5.7 µM; IC50 [24]: 0.078 µM; half-life [25]: 1.52 h; bioavailability [26]: 16%; clearance [27]: 6 mL/min/kg; Cmax [28]: 521 ng/mL; Tmax [29]: 1 h; half-life [30]: 1.1 h; bioavailability [31]: 71%; clearance [32]: 4.64 mL/min/kg; Cmax [33]: 554 ng/mL; Tmax [34]: 1.5 h
O=C(O)CCNC(=O)c1ccc(CN(c2ccc3c(c2)Cc2ccccc2-3)c2nc(-c3ccc(OC(F)(F)F)cc3)cs2)cc1,0.488 µM,0.05 µM,0.059 µM,0.29 µM,1.8 µM,0.218 µM,0.062 µM,0.7 µM,inactive,5,> 50,half-life [35]: 2.47 h; bioavailability [36]: 12%; clearance [37]: 5 mL/min/kg; Cmax [38]: 471 ng/mL; Tmax [39]: 5 h
